The IC50 is the point on the concentration scale where inhibition reaches its midpoint. A higher IC50 goes with a need for much substance.

Data on 11 compounds can be found in ChEMBL document CHEMBL1817573, “Synthesis, structure elucidation, determination of the lipophilicity and identification of antitumour activities in vitro of novel 3-(2-furanyl)-8-aryl-7,8-dihydroimidazo[2,1-c][1,2,4]triazin-4(6H)-ones with a low cytotoxicity towards normal human skin fibroblast cells” (Bioorg Med Chem, 2011).

Data set [1] has as its system T47D. In words: Growth inhibition of human T47D cells at 50 ug/ml after 48 hrs by spectrophotometric analysis. It is filed as functional. Conditions: read-out: GI. The method in brief: (§1)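 Normal primary human skin fibroblasts (HSF), HeLa (ECACC 93021013) and T47D (ECACC 85102201) were each seeded at 10⁴ cells/mL. Compounds were predissolved in DMSO and tested at a single 50 µg/mL (about 0.14–0.18 mM). Cultures were incubated at 37 °C, 5% CO₂, 90% humidity for 24, 48 or 72 h, and percent growth inhibition was read spectrophotometrically.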

Data set [2] has as its system T47D. The data set is described as follows: Growth inhibition of human T47D cells at 50 ug/ml after 72 hrs by spectrophotometric analysis. The format is functional. Conditions: read-out: GI. The method in brief: as §1
Data set [3] deals with T47D. In words: Growth inhibition of human T47D cells at 50 ug/ml after 24 hrs by spectrophotometric analysis. It is filed as functional. The conditions noted are these: read-out: GI. The essentials:
as §1

The subject of data set [4] is HeLa. In words: Growth inhibition of human HeLa cells at 50 ug/ml after 72 hrs by spectrophotometric analysis. The conditions noted are these: read-out: GI. It is filed as functional. The essentials:
as §1

The nature of data set [5]: Lipophilicity, log Kw of the compound in methanol-water mixture by RP-HPLC. It is filed as physicochemical. The essentials: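 Isocratic RP-HPLC on a C18 column (150 × 4.6 mm, 5 µm) at 22 °C, 1 mL/min, DAD detection. Mobile phases were methanol (30–80%), 20% acetate buffer pH 3.5 (0.2 M acetate, pH measured in aqueous solution) and 0.01 M/L octane-1-sulfonic acid sodium salt. log kw was extrapolated with the Snyder–Soczewiński equation.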

The nature of data set [6]: Growth inhibition of human HSF cells at 50 ug/ml after 24 hrs by spectrophotometric analysis. The format is cell-based. Conditions: read-out: GI. The essentials:
as §1

Data set [7] is described as follows: Growth inhibition of human HSF cells at 50 ug/ml after 72 hrs by spectrophotometric analysis. The format is cell-based. Conditions: read-out: GI. The method in brief:
as §1

A short description of data set [8]: Growth inhibition of human HSF cells at 50 ug/ml after 48 hrs by spectrophotometric analysis. Conditions: read-out: GI. The format is cell-based. The essentials: as §1
For data set [9], the system named is HeLa. The data set is described as follows: Growth inhibition of human HeLa cells at 50 ug/ml after 24 hrs by spectrophotometric analysis. The format is functional. Conditions: read-out: GI. The method in brief:
as §1

Data set [10] concerns HeLa. In words: Growth inhibition of human HeLa cells at 50 ug/ml after 48 hrs by spectrophotometric analysis. The format is functional. Conditions: read-out: GI. The method in brief:
as §1

Data set [11] concerns T47D. In words: Antitumor activity against human T47D cells after 48 hrs by spectrophotometric analysis. It is filed as functional, cell-based. The essentials: (§2)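 Cancer lines were HeLa (ECACC 93021013, cervix epitheloid carcinoma) and T47D (ECACC 85102201, breast carcinoma). Cells were seeded at 10⁴ cells/mL, treated with compounds dissolved in DMSO, and incubated at 37 °C, 5% CO₂, 90% humidity for 24, 48 or 72 h. Read-out was the BrdU assay, and IC50 was calculated from dose–response curves.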

Data set [12] deals with HeLa. The data set is described as follows: Antitumor activity against human HeLa cells after 48 hrs by spectrophotometric analysis. The format is functional, cell-based. The essentials: as §2
In data set [13] the test system is HeLa. In words: Antitumor activity against human HeLa cells after 24 hrs by spectrophotometric analysis. The format is functional, cell-based. The essentials:
as §2

Data set [14] concerns HeLa. The data set is described as follows: Antitumor activity against human HeLa cells after 72 hrs by spectrophotometric analysis. It is filed as functional, cell-based. The essentials: as §2
Data set [15] concerns T47D. In words: Antitumor activity against human T47D cells after 24 hrs by spectrophotometric analysis. It is filed as functional, cell-based. The method in brief:
as §2

Data set [16] deals with T47D. The data set is described as follows: Antitumor activity against human T47D cells after 72 hrs by spectrophotometric analysis. The format is functional, cell-based. The essentials:
as §2

As for `O=c1c(-c2ccco2)nnc2n1CCN2c1cccc(Cl)c1`, the inhibition of growth at 50 µg/mL in the data set on T47D [1] was 50%; in the data set on T47D [2], 80%; with T47D [3], 20%; in the data set on HeLa [4] it was 95%; with HeLa [9], 80%; in the data set on HeLa [10] it was 80%. Also, in data set [5], the logKw turned out to be 3.45. In data set [6], the inhibition at 24 h, 50 ug/ml stood at 25%. Moreover, the inhibition at 72 h, 50 ug/ml in [7] was 75%. Further, the inhibition at 48 h, 50 ug/ml in [8] turned out to be 60%.
With `COc1ccccc1N1CCn2c1nnc(-c1ccco1)c2=O`, the inhibition of growth at 50 µg/mL came to 30% in the data set on T47D [1]; 70% with T47D [2]; 0% in the data set with T47D [3]; 80% in the data set on HeLa [4]; 25% in the data set on HeLa [9]; 35% in the data set with HeLa [10]. Moreover, in data set [5], the logKw was found to be 2.54. Further, the inhibition at 24 h, 50 ug/ml in [6] came out at 0%. In data set [7], the inhibition at 72 h, 50 ug/ml came to 5%. In [8], the inhibition at 48 h, 50 ug/ml was found to be 0%.
For the compound `Cc1ccccc1N1CCn2c1nnc(-c1ccco1)c2=O`, the inhibition of growth at 50 µg/mL with T47D [1] amounted to 50%; with T47D [2] it was 75%; in the data set on T47D [3], 25%; in the data set on HeLa [4], 50%; with HeLa [9], 25%; in the data set on HeLa [10], 25%. Besides, the logKw in data set [5] turned out to be 2.48. The inhibition at 24 h, 50 ug/ml in data set [6] turned out to be 0%. Besides, the inhibition at 72 h, 50 ug/ml in data set [7] came out at 0%. For the same compound, in [8], the inhibition at 48 h, 50 ug/ml is 0%.
As to `COc1ccc(N2CCn3c2nnc(-c2ccco2)c3=O)cc1`, the inhibition of growth at 50 µg/mL in the data set on T47D [1] was determined as 70%; with T47D [2], 80%; in the data set on T47D [3], 50%; with HeLa [4], 95%; in the data set with HeLa [9], 80%; in the data set on HeLa [10], 80%. Moreover, the logKw in data set [5] turned out to be 2.89. Further, the inhibition at 24 h, 50 ug/ml in data set [6] is 10%. Besides, the inhibition at 72 h, 50 ug/ml in data set [7] is 60%. In addition, the inhibition at 48 h, 50 ug/ml in data set [8] was found to be 50%.
For `Cc1cccc(N2CCn3c2nnc(-c2ccco2)c3=O)c1C`, the inhibition of growth at 50 µg/mL is 15% in the data set with T47D [1]; 25% in the data set on T47D [2]; 0% in the data set with T47D [3]; 90% in the data set on HeLa [4]; 60% in the data set with HeLa [9]; 75% in the data set on HeLa [10]. In addition, the logKw in [5] was determined as 3. Besides, the inhibition at 24 h, 50 ug/ml in [6] was 0%. The inhibition at 72 h, 50 ug/ml in data set [7] is 0%. Further, the inhibition at 48 h, 50 ug/ml in data set [8] was 0%.
In the case of `Cc1ccc(N2CCn3c2nnc(-c2ccco2)c3=O)cc1`, the inhibition of growth at 50 µg/mL in the data set on T47D [1] was determined as 60%; with T47D [2] it was 80%; with T47D [3], 40%; in the data set with HeLa [4], 80%; in the data set with HeLa [9], 50%; in the data set with HeLa [10] it was 50%. In data set [5], the logKw is recorded as 3.27. Also, the inhibition at 24 h, 50 ug/ml in data set [6] turned out to be 30%. Moreover, the inhibition at 72 h, 50 ug/ml in data set [7] came to 50%. Besides, the inhibition at 48 h, 50 ug/ml in data set [8] turned out to be 50%.
Take `O=c1c(-c2ccco2)nnc2n1CCN2c1c(Cl)cccc1Cl`: the inhibition of growth at 50 µg/mL in the data set on T47D [1] worked out at 20%; in the data set with T47D [2], 25%; in the data set on T47D [3] it was 10%; in the data set with HeLa [4], 95%; in the data set with HeLa [9] it was 80%; with HeLa [10] it was 80%. Besides, the logKw in data set [5] was determined as 2.97. Further, in data set [6], the inhibition at 24 h, 50 ug/ml amounted to 10%. Further, the inhibition at 72 h, 50 ug/ml in data set [7] was determined as 15%. In addition, the inhibition at 48 h, 50 ug/ml in [8] was 15%.
Consider `O=c1c(-c2ccco2)nnc2n1CCN2c1ccccc1Cl`, for which the IC50 in the data set with T47D [11] was greater than 160 µM; with HeLa [12], 110 µM; in the data set on HeLa [13] it was 110 µM; in the data set with HeLa [14], 90 µM; with T47D [15] it was greater than 160 µM; in the data set with T47D [16] it was greater than 160 µM. The inhibition of growth at 50 µg/mL in the data set with T47D [1] was determined as 15%; in the data set with T47D [2] it was 25%; in the data set on T47D [3] it was 5%; in the data set with HeLa [4] it was 100%; with HeLa [9], 80%; in the data set on HeLa [10], 80%. In [5], the logKw was 2.78. The inhibition at 24 h, 50 ug/ml in data set [6] was 10%. Moreover, the inhibition at 72 h, 50 ug/ml in data set [7] worked out at 20%. Moreover, the inhibition at 48 h, 50 ug/ml in data set [8] came out at 20%.
As for `O=c1c(-c2ccco2)nnc2n1CCN2c1ccccc1`, the IC50 is 110 µM with T47D [11]; 130 µM with HeLa [12]; 180 µM with HeLa [13]; 100 µM in the data set on HeLa [14]; 180 µM in the data set on T47D [15]; 100 µM with T47D [16]. In addition, the inhibition of growth at 50 µg/mL with T47D [1] amounted to 85%; with T47D [2], 95%; with T47D [3] it was 50%; in the data set on HeLa [4], 100%; with HeLa [9] it was 50%; with HeLa [10] it was 75%. Besides, the logKw in data set [5] is 2.64. Moreover, the inhibition at 24 h, 50 ug/ml in data set [6] is 50%. Further, the inhibition at 72 h, 50 ug/ml in [7] stood at 60%. For the same compound, in data set [8], the inhibition at 48 h, 50 ug/ml amounted to 50%.
`O=c1c(-c2ccco2)nnc2n1CCN2c1ccc(Cl)cc1`: the inhibition of growth at 50 µg/mL in the data set with T47D [1] is 15%; in the data set on T47D [2], 15%; in the data set with T47D [3] it was 0%; with HeLa [4], 90%; in the data set on HeLa [9], 50%; in the data set with HeLa [10] it was 75%. For the same compound, in data set [5], the logKw is 3.45. Further, the inhibition at 24 h, 50 ug/ml in [6] came to 50%. Moreover, in data set [7], the inhibition at 72 h, 50 ug/ml came to 90%. Also, in data set [8], the inhibition at 48 h, 50 ug/ml was 80%.
With `O=c1c(-c2ccco2)nnc2n1CCN2c1ccc(Cl)c(Cl)c1`, the inhibition of growth at 50 µg/mL with T47D [1] amounted to 20%; in the data set with T47D [2], 40%; with T47D [3], 10%; with HeLa [4], 95%; with HeLa [9], 50%; in the data set with HeLa [10], 50%. For the same compound, in [5], the logKw amounted to 4.01. For the same compound, the inhibition at 24 h, 50 ug/ml in [6] amounted to 0%. Besides, the inhibition at 72 h, 50 ug/ml in [7] worked out at 80%. In data set [8], the inhibition at 48 h, 50 ug/ml stood at 50%.
